# Experimental data reported in ChEMBL document CHEMBL4715734, “Discovery of the Potent and Selective M1 PAM-Agonist N-[(3R,4S)-3-Hydroxytetrahydro-2H-pyran-4-yl]-5-methyl-4-[4-(1,3-thiazol-4-yl)benzyl]pyridine-2-carboxamide (PF-06767832): Evaluation of Efficacy and Cholinergic Side Effects” (J Med Chem, 2016).
# Calls of active or inactive are those of the source. No cut-off for these calls is given here.
# Key:
# Mus musculus [1] = assay: In vivo positive allosteric modulation of muscarinic M1 receptor in CD-1 mouse assessed as increase in ACh-induced IP-1 levels in […] tissue administered subcutaneously measured after 2 hrs by HTRF assay; format: functional, organism-based
# Procedure, shortened: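 Mice were dosed subcutaneously with a solution in 5/15/80 DMSO/Solutol/water across a 0.1–10 mg/kg dose series. IP1 accumulation in striatum was measured over a 2 h treatment and expressed as fold increase over baseline for each animal. Compound levels were measured in striatal tissue at 2 h (N=5/dose), and unbound brain concentration was derived from these.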
# [2] = Toxicity in male Beagle dog assessed as increase in blood pressure at 3 mg/kg, po observed upto 9 hrs post last dose by telemetry; format: organism-based, Canis lupus familiaris; conditions: in vivo
# Procedure, shortened: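 Crossover telemetry study in dogs at three oral doses (0.3, 1 and 3 mg/kg), N=4. Endpoints were blood pressure, maximum systolic left ventricular pressure, LV +dP/dt max, activity, heart rate, and RR, QT and QTc intervals, followed up to 9 h post dose.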
# [3] = Toxicity in dog assessed as emesis at 45 mg/kg, po using spray-dried dispersion formulation measured after 45 mins; format: organism-based, Canis lupus familiaris; conditions: in vivo, 0.75 h
# Procedure, shortened: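 Dogs received single escalating oral doses as a spray-dried dispersion (10% drug loading with HPMCAS-M). The dispersion was suspended in 0.5 wt% methylcellulose/0.5 wt% HPMCAS in 20 mM tris buffer, pH 7.4. One dog per sex per dose was used, and clinical signs were recorded.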
# [4] = fCmax in dog at 15 mg/kg, po using spray-dried dispersion formulation; format: ADME, organism-based, Canis lupus familiaris; conditions: in vivo
# [5] = fCmax in dog at 5 mg/kg, po using spray-dried dispersion formulation; format: ADME, organism-based, Canis lupus familiaris; conditions: in vivo
# [6] = fAUC (0 to 24 hrs) in rat at 15 mg/kg, po administered for 14 days; format: ADME, organism-based; conditions: in vivo, 336 h, time 14 day
# Procedure, shortened: (§1)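 2-week repeat oral dosing in rats, 0.5% methylcellulose formulation; N=4/sex/dose; doses 3, 10, 30 (males)/15 (females) mg/kg; unbound exposures reported per dose and sex.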
# [7] = fCmax in rat at 30 mg/kg, po administered for 14 days; format: ADME, organism-based; conditions: in vivo, 336 h, time 14 day; procedure, shortened: as §1
# [8] = fCmax in rat at 15 mg/kg, po administered for 14 days; format: ADME, organism-based; conditions: in vivo, 336 h, time 14 day; procedure, shortened: as §1
# [9] = Unbound plasma concentration in […] in Sprague-Dawley rat model at 3.2 mg/kg, sc measured after 1.67 hrs; format: ADME, organism-based; conditions: in vivo
# Procedure, shortened: (§2)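 Randomly selected animals (N=2/dose) at the end of the rat PPI study, T = 1.67 h. Dosed subcutaneously as a suspension in 0.5% methylcellulose in water. Plasma and brain concentrations were averaged.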
# [10] = Unbound brain concentration in […] in Sprague-Dawley rat model at 1 mg/kg, sc measured after 1.67 hrs; format: ADME, organism-based; conditions: in vivo; procedure, shortened: as §2
# [11] = Unbound plasma concentration in […] in Sprague-Dawley rat model at 1 mg/kg, sc measured after 1.67 hrs; format: ADME, organism-based; conditions: in vivo; procedure, shortened: as §2
# [12] = Unbound brain concentration in amphetamine-induced C57BL/6J mouse model of hyperlocomotion at 3.2 mg/kg, sc measured after 1 hr; format: ADME, organism-based; conditions: in vivo
# Procedure, shortened: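 Satellite PK animals from the mouse aLMA study, N=2/dose. Dosed subcutaneously with a solution in 5/15/80 DMSO/Solutol/water. Plasma and brain were sampled at T = 1 h.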
# [13] = Unbound brain concentration in CD-1 mouse at 10 mg/kg, sc measured after 2 hrs by LC-MS/MS analysis; format: ADME, organism-based; conditions: in vivo
# [14] = Unbound plasma concentration in CD-1 mouse at 3.2 mg/kg, sc measured after 2 hrs by LC-MS/MS analysis; format: ADME, organism-based; conditions: in vivo
# [15] = Unbound plasma concentration in CD-1 mouse at 1 mg/kg, sc measured after 2 hrs by LC-MS/MS analysis; format: ADME, organism-based; conditions: in vivo
# Mus musculus [16] = assay: Reversal of amphetamine-induced hyperlocomotion in C57BL/6J mouse at 1 mg/kg, sc incubated for 30 mins followed by addition of amphetamine measured after 90 mins; format: functional, organism-based; conditions: time 120.0 min
# Procedure, shortened: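 The compound was given sc as a solution in 5/15/80 DMSO/Solutol/water, and amphetamine-induced locomotor activity was compared with vehicle. Plasma and brain exposure came from a satellite group (N=2/dose) sampled at 1 h after the same dosing.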
# [17] = biological target: Dual 3',5'-cyclic-AMP and -GMP phosphodiesterase 11A (Homo sapiens, UniProt Q9HCR9); assay: Inhibition of PDE11A4 (unknown origin)
# [18] = biological target: T1, Muscarinic acetylcholine receptor M1 (Homo sapiens, UniProt P11229); assay: Agonist activity at muscarinic M1 receptor (unknown origin) expressed in CHO cells assessed as accumulation of inositol phosphate measured after 30 mins by HTRF assay; format: functional, cell-based
# T1 sequence (P11229 whole entry): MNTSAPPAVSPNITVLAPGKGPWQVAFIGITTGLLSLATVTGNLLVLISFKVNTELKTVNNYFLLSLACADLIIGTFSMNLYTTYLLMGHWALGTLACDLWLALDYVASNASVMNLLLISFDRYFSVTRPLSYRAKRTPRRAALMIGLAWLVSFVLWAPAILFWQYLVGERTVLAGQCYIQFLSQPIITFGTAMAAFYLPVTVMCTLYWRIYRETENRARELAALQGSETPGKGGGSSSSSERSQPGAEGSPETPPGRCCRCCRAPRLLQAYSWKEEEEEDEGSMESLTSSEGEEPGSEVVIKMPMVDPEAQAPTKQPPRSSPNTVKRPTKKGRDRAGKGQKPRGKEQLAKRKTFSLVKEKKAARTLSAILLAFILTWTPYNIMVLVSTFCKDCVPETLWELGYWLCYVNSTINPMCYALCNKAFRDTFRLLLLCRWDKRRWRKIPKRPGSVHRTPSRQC
# [19] = Fraction unbound in Beagle dog plasma; format: ADME, Canis lupus familiaris
# [20] = Ratio of AUC in dog brain to fAUC in dog plasma; format: ADME, cell-free, Canis lupus familiaris; conditions: in vivo
# [21] = Toxicity in rat at 3 mg/kg, po administered for 14 days; format: organism-based; conditions: in vivo, 336 h, time 14 day
# Procedure, shortened: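 Two-week repeat-dose toxicity study in rats. Oral dosing in 0.5% methylcellulose at 3, 10, 30 (males)/15 (females) mg/kg, N=4/sex/dose. Food intake, body weight gain and histopathology were assessed.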
# [22] = Lipophilicity, log D of compound; format: physicochemical; conditions: octanol/water
# [23] = Toxicity in dog at 1 mg/kg, po using spray-dried dispersion formulation; format: organism-based, Canis lupus familiaris; conditions: in vivo
# [24] = biological target: T2, Muscarinic acetylcholine receptor M1 (Homo sapiens) (UniProt P11229); assay: Binding affinity to human muscarinic M1 receptor stably expressed in CHO cells assessed as increase in intracellular calcium level by measuring binding constant measured after 10 mins by Fluo-8AM dye based FLIPR TETRA method; format: cell-based; conditions: filed as positive allosteric modulator
# T2 sequence (whole entry): T1 sequence (P11229 whole entry)
# [25] = biological target: T2, Muscarinic acetylcholine receptor M1 (Homo sapiens); assay: Binding affinity to muscarinic M1 receptor (unknown origin) assessed as recruitment of beta-arrestin by Path Hunter assay; format: cell-based; conditions: CHO, filed as positive allosteric modulator
# Rattus norvegicus = assay: Reversal of scopolamine-induced memory impairment in Wistar rat model at 0.32 mg/kg, po administered 15 min before training followed by 30 mins later administration with scopolamine measured after 24 hrs by Morris water maze test
# [26] = biological target: Muscarinic acetylcholine receptor M3 (Homo sapiens, UniProt P20309); assay: Positive allosteric modulation of human recombinant muscarinic M3 receptor stably expressed in CHO cells assessed as increase in Ach-induced accumulation of intracellular calcium level upto 10 uM incubated for 10 mins followed by addition of Ach at EC20 concentration by Fluo-8AM dye based FLIPR TETRA method
# Chain of Muscarinic acetylcholine receptor M3 (P20309 whole entry): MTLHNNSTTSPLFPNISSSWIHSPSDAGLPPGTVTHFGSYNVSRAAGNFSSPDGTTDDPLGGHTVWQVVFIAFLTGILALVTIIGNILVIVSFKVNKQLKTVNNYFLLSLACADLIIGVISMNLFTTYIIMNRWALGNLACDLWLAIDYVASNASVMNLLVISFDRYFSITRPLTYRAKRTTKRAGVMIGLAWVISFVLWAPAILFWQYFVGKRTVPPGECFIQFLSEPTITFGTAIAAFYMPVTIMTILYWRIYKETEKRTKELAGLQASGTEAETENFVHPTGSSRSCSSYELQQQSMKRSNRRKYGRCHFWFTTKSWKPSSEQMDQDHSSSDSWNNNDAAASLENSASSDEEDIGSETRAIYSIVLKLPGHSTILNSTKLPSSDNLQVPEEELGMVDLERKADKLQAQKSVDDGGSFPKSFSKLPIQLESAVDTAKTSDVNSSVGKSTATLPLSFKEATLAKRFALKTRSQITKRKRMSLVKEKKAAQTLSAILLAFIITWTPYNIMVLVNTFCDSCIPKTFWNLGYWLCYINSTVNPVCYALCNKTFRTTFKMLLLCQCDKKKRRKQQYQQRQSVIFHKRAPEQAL
# Chain of Dual 3',5'-cyclic-AMP and -GMP phosphodiesterase 11A (Q9HCR9 whole entry): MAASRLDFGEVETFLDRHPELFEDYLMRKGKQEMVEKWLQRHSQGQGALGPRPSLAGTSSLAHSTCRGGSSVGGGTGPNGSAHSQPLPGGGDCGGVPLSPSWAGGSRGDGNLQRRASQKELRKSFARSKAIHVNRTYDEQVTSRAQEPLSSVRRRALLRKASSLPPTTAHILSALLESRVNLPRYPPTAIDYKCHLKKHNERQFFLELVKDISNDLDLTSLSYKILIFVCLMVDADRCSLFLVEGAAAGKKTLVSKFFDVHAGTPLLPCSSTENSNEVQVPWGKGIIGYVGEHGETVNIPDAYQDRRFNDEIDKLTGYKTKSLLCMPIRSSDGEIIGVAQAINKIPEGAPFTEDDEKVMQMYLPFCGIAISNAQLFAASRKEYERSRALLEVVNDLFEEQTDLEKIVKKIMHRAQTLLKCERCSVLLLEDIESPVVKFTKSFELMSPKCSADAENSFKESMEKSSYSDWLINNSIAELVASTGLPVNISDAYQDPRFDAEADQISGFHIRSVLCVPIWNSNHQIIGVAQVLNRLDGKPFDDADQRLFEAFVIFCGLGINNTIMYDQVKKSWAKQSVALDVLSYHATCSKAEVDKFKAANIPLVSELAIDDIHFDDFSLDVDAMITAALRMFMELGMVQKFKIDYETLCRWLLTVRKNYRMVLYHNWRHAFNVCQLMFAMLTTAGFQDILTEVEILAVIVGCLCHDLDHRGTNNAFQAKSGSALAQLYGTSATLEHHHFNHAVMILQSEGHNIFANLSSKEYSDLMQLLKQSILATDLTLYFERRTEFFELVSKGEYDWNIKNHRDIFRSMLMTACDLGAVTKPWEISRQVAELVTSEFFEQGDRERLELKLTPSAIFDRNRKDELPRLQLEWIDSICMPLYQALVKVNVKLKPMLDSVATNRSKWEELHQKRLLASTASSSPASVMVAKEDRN
compound,measurement,setting,value
Cc1cnc(C(=O)N[C@H]2CCOC[C@@H]2O)cc1Cc1ccc(-c2cscn2)cc1,Activity,Mus musculus [1],Dose-dependent effect
same,Activity,[2],7 mmHg
same,Activity,[3],Toxic
same,fCmax,[4],1050 nM
same,fCmax,[5],659 nM
same,fAUC,[6],9.768 µM·h
same,fCmax,[7],1221 nM
same,fCmax,[8],708 nM
same,Cp(f),[9],123 nM
same,Drug uptake(free),[10],17.4 nM
same,Cp(f),[11],45.6 nM
same,Drug uptake(free),[12],85.2 nM
same,Drug uptake(free),[13],195 nM
same,Cp(f),[14],176 nM
same,Cp(f),[15],42.1 nM
same,Activity,Mus musculus [16],Active
same,IC50,[17],4.94 µM
same,EC50,[18],≥ 9.2 µM
same,Fu,[19],8.1%
same,Ratio AUC,[20],0.6
same,Activity,[21],Non-Toxic
same,logD,[22],2.2
same,Activity,[23],Non-Toxic
same,Kb,[24],5 µM
same,Ka,[25],20 µM
same,Activity,Rattus norvegicus,Active
same,Activity,[26],Not Active
